The values that follow come from ChEMBL document CHEMBL1649452, “The chromosomal toxin gene yafQ is a determinant of multidrug tolerance for Escherichia coli growing in a biofilm” (2009).

Values after ≈ are worked out from the molar mass of the structure shown. Active and inactive are the calls of the source. The calls are words filed in the database; no cut-off is given here.

Assay [1] concerns Escherichia coli. Nature of the assay: Bactericidal activity against yafQ gene-deficient Escherichia coli K-12 BW25113 biofilm assessed as log reduction of viable cells after 24 hrs relative to wild-type Escherichia coli K-12 BW25113. The class given is functional. Summed up: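 Biofilms grown 24 h at 37°C, 125 rpm, 95% humidity on Calgary device pegs from ~1.0 × 10^7 CFU/ml inoculum (1.0 McFarland diluted 30-fold). After a saline rinse, biofilms went into twofold antibiotic dilutions, were rinsed twice, and sonicated 5 min in LB with 1% Tween 20. Survivors were counted on LB agar after ≥24 h at 37°C. Mean log killing compared with wild type; significance required ≥50-fold difference and non-overlapping SDs.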

Assay [2] relates to Escherichia coli. Kind of assay: Effect on survival of Escherichia coli K-12 BW25113 biofilm harboring pCA24N ptac::yafQ plasmid assessed as increase in cell survival after 24 hrs pretreated with 5 uM of IPTG for 4 hrs relative to wild-type Escherichia coli K-12 […]. It counts as functional. Summed up: (§1)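 Biofilms grown 24 h at 37°C, 125 rpm, 95% humidity on Calgary device pegs from ~1.0 × 10^7 CFU/ml inoculum. Strain carries IPTG-inducible pCA24N vector, grown with 30 μg/ml chloramphenicol. Biofilms were rinsed, then induced 4 h at 37°C, 125 rpm in LB with chloramphenicol and 5 μM IPTG before twofold antibiotic dilutions. Survivors were recovered by sonication in LB plus 1% Tween 20 and plated; mean log killing calculated.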

The test system of assay [3] is Escherichia coli. Kind of assay: Bactericidal activity against Escherichia coli K-12 BW25113 biofilm harboring pCA24N ptac::yafQ plasmid assessed as log reduction of viable cells after 24 hrs pretreated with 5 uM of IPTG for 4 hrs. The class given is functional, organism-based. Summed up: as §1
For assay [4], the system named is Escherichia coli. Nature of the assay: Antimicrobial activity against Escherichia coli K-12 BW25113 by broth microdilution method. The class given is functional. Summed up:
(§2)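 Broth microdilution MIC per CLSI protocol; wild-type and ΔyafQ strains from Keio collection, stored at −70°C in LB with 8% DMSO, cultured on LB agar at 37°C.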

The test system of assay [5] is Escherichia coli. Nature of the assay: Antimicrobial activity against yafQ gene-deficient Escherichia coli K-12 BW25113 by broth microdilution method. The class given is functional. Summed up:
as §2
A general note: Broth dilution looks for growth in wells or tubes with falling amounts of substance.

Assay [6] relates to Escherichia coli. Kind of assay: Bactericidal activity against yafQ gene-deficient Escherichia coli K-12 BW25113 stationary-phase planktonic cell assessed as log reduction of viable cells after 24 hrs. The class given is functional, organism-based. The essentials: (§3)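 Stationary-phase planktonic cells from LB grown 18–20 h at 225 rpm, 37°C, then pelleted and resuspended at 2× concentration in fresh medium. 100 μl cells added to 100 μl of 2× twofold antibiotic dilutions. Starting counts by viable plating. Recovery, dilution and counting as for biofilms (LB + 1% Tween 20, LB agar ≥24 h at 37°C); mean log killing calculated.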

Assay [7] relates to Escherichia coli. Nature of the assay: Bactericidal activity against Escherichia coli K-12 BW25113 stationary-phase planktonic cell assessed as log reduction of viable cells after 24 hrs. The class given is functional, organism-based. Summed up: as §3
In assay [8] the test system is Escherichia coli. Nature of the assay: Bactericidal activity against yafQ gene-deficient Escherichia coli K-12 BW25113 biofilm assessed as log reduction of viable cells after 24 hrs. The class given is functional, organism-based. Summed up:
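Biofilms grown on the 96-peg polystyrene lid of a Calgary biofilm device. Inoculum was a 1.0 McFarland suspension diluted 30-fold in growth medium (~1.0 × 10^7 CFU/ml). Grown 24 h at 37°C, 125 rpm, 95% humidity, then saline-rinsed and exposed to twofold antibiotic dilutions. Rinsed twice, sonicated 5 min in LB + 1% Tween 20, plated on LB agar ≥24 h at 37°C. Mean log killing taken from viable counts.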

By MIC is commonly meant the lowest concentration that inhibits growth of the organism. High values mean a less susceptible organism, low ones a more susceptible organism. For `Cc1nnc(SCC2=C(C(=O)O)N3C(=O)[C@@H](NC(=O)Cn4cnnn4)[C@H]3SC2)s1` [CEFAZOLIN], the FC in the assay with Escherichia coli [1] is on record as 2400. The “fold change (FC)” value with Escherichia coli [2] is reported as 10000. In addition, in the assay on Escherichia coli [3], the result was inactive. Besides, the MIC in the assay on Escherichia coli [4] and against Escherichia coli [5] was 4 µg/mL (≈ 8.8 µM) in each case. The result in the assay with Escherichia coli [6] and with Escherichia coli [7] was Active.
With `C[C@H]1c2cccc(O)c2C(=O)C2=C(O)[C@]3(O)C(=O)C(C(N)=O)=C(O)[C@@H](N(C)C)[C@@H]3[C@@H](O)[C@@H]21.O` [DOXYCYCLINE], the result in the assay on Escherichia coli [8] and in the assay with Escherichia coli [3] was Active. Further, the results for the MIC against Escherichia coli [4] and with Escherichia coli [5] were 4 µg/mL and 3 µg/mL, respectively.
As to `CO[C@H]1/C=C/O[C@@]2(C)Oc3c(C)c(O)c4c(O)c(c(/C=N/N5CCN(C)CC5)c(O)c4c3C2=O)NC(=O)/C(C)=C\C=C\[C@H](C)[C@H](O)[C@@H](C)[C@@H](O)[C@@H](C)[C@H](OC(C)=O)[C@@H]1C` [RIFAMPIN], the result in the assay with Escherichia coli [8] and in the assay on Escherichia coli [3] was Active. The MIC in the assay with Escherichia coli [4] and in the assay on Escherichia coli [5] was 16 µg/mL (≈ 19.4 µM) throughout.
With `NC[C@H]1O[C@H](O[C@H]2[C@H](O)[C@@H](O[C@H]3O[C@H](CO)[C@@H](O)[C@H](N)[C@H]3O)[C@H](N)C[C@@H]2N)[C@H](N)C[C@@H]1O` [TOBRAMYCIN], the FC with Escherichia coli [1] was 760. In addition, the “fold change (FC)” value in the assay on Escherichia coli [2] was 3300. Besides, in the assay with Escherichia coli [3], the result was inactive. Moreover, the MIC against Escherichia coli [4] was determined as 1.5 µg/mL (≈ 3.21 µM); against Escherichia coli [5], 2 µg/mL (≈ 4.28 µM). Besides, the result with Escherichia coli [6] and with Escherichia coli [7] was Active.
